# Compound activity: PubChem, several laboratories
# GSTO1 counter: inhibitors of recombinant GSTO1, primary screen, counter-screen for RBBP9 inhibitor project, biochemical, fluorescence polarization | Glutathione S-transferase omega-1 (Homo sapiens), P78417 | 300,000 compounds, 1.1% hits | inhibition, % at 5.96 µM | AID 1974, 2009 | activity-based probe fluorescence polarization;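 active means inhibition above the campaign mean inhibition plus 3 SD, cut at about 35% in these data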;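 further: 0% = GSTO1-1 with DMSO and 100% = wells lacking GSTO1-1 enzyme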
# Apaf1 inhib: inhibitors of human Apaf-1 apoptosome, primary screen, biochemical, DEVD-Rh110 fluorescence, uHTS; 330,000 compounds, 0.71% hits; Apoptotic protease-activating factor 1 (Homo sapiens), O14727; reconstituted apoptosome caspase-3 activity; inhibition, % at 20 µM; AID 489030, 2010; active means inhibition of at least 40% at 20 µM;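 further: plate controls were DMSO wells for no effect and DEVD-CHO caspase inhibitor wells for full effect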
# Target sequence (O14727 whole entry, looked up): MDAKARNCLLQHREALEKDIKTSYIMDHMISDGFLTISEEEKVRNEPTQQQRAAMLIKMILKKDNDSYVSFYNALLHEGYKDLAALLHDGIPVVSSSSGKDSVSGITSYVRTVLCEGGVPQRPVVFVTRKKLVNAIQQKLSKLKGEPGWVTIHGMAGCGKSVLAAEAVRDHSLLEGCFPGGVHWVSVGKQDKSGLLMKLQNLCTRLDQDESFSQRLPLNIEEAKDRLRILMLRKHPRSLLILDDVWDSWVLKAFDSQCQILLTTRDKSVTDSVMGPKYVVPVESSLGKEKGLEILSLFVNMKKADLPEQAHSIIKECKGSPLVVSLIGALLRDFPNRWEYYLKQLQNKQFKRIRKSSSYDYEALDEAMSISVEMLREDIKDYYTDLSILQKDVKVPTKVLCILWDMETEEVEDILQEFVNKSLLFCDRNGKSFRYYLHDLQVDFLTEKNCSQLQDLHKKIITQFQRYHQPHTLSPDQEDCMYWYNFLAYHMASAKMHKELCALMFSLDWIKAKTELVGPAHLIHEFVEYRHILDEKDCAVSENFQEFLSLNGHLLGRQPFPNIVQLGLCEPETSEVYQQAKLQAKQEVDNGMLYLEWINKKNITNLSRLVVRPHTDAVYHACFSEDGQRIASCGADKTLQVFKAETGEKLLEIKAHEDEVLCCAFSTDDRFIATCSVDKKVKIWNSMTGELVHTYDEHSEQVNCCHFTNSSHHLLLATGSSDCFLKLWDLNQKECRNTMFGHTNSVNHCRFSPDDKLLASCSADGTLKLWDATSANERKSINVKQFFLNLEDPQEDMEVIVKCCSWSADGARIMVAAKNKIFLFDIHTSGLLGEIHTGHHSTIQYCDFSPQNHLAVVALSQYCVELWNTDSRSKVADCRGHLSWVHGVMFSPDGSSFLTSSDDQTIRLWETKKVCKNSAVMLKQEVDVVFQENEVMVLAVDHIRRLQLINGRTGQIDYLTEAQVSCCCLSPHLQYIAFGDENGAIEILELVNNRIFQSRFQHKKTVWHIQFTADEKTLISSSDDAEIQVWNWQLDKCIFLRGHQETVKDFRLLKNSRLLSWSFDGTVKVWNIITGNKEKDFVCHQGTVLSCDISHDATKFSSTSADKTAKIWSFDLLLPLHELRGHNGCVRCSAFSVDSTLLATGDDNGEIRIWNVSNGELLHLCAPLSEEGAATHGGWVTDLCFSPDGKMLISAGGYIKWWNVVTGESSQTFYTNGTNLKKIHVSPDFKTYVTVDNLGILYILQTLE
#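 Material: reconstituted apoptosome with Apaf-1, cytochrome c, caspase-9, procaspase-3, dATP. Technique: Rh110 fluorescence intensity. Buffer or medium: pH 7.5 Hepes buffer with CHAPS, BSA, DTT. Times: 30 min plus 50 min, RT.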
# TDP2 absorb: human TDP2 enzyme inhibitors, primary screen, biochemical, epi absorbance, recombinant enzyme | Tyrosyl-DNA phosphodiesterase 2 (Homo sapiens), O95551 | T5PNP hydrolysis, p-nitrophenol absorbance 415 nm | inhibition, % at 12.8 µM | 370,000 compounds, 0.34% hits | AID 720702, 2013;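 active means inhibition above the mean of all tested compounds plus 3 SD, set per campaign, cut at about 25% in these data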;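 further: 0% = DMSO with enzyme and 100% = buffer with substrate but no TDP2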
#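 Evaluation: % inhibition relative to enzyme-containing and enzyme-free wells. Material: recombinant human TDP2. Benchmarks: enzyme-free and DMSO wells. Timing: enzyme reaction with compound for 2 h at 37 °C. Compound dosing: 12.8 µM only. Measured by: p-Nitrophenol epi absorbance. Reagent: T5PNP substrate at 5 mM, a TopII-DNA adduct mimic. Replication: single well per compound.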
# PP1 inh: PP1-alpha phosphatase inhibitors, primary screen, counter-screen for PP5 inhibitor project, biochemical, fluorescence, OMFP substrate, single point. purified PP1alpha. inhibition, % at 6.7 µM. 320,000 compounds, 0.9% hits. AID 2235, 2010;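 active means inhibition above the mean inhibition of all tested compounds plus 3 SD, computed separately for each screening campaign, cut at about 15% in these data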
# PP5 inh: PP5 phosphatase inhibitors, primary screen, biochemical, fluorescence; Serine/threonine-protein phosphatase 5 (Homo sapiens), P53041; purified PP5c, OMFP substrate fluorescence; inhibition, % at 6.7 µM; 320,000 compounds, 0.18% hits; AID 1987, 2009;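 active means inhibition above the campaign's mean inhibition across all tested compounds plus 3 SD, cut at about 9.5% in these data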;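 further: 0% = DMSO only and 100% = 100 µM cantharidin control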
# * hit, by the source's call; / = no result given. Rows were chosen to be rich in hits. Some 2.1% of all compounds tested hit in one or more screens of this group.
SMILES,GSTO1 counter,Apaf1 inhib,TDP2 absorb,PP1 inh,PP5 inh
CC(C)(C)c1ccc(O)c(N=Cc2cc3c(cc2[N+](=O)[O-])OCO3)c1,18.6,13.7,-5.8,1.9,1.8
CCOC(=O)[C@]12CCCCC/C=C\1N(CCc1ccc(Cl)cc1)C(=O)[C@H]2CC(=O)N1CCSCC1,/,/,2.8,/,/
O=c1c2cc(N3CCOCC3)ccc2[nH]c(=S)n1Cc1ccc(Cl)cc1,14.4,32.5,1.9,3.4,3.5
OC(CCN1CCCCC1)(c1ccccc1)C1CC2C=CC1C2 (centres undefined),/,/,9.7,/,/
Cc1ccc2nc(-c3ccc(NC(=O)CSc4nnc(Cc5cccs5)n4C)cc3)sc2c1,/,/,-2.4,/,/
Cc1ccc(N2C(=O)[C@@H]3[C@H](C2=O)C2c4ccccc4C=CN2[C@@H]3C(=O)c2ccco2)c(C)c1 (some centres undefined),28.5,87.0*,26.4*,2.8,1.7
CCOC(=O)[C@]12CCCC3=C1N(CCC3)C(=O)[C@@H](CC(=O)NCc1cccc3ccccc13)C2,/,/,-5.2,/,/
COc1cc(OC)c(C(=O)Nc2ccc3ccccc3c2)cc1OC,-0.5,12.2,/,1.4,1.5
COc1cnc(N(C)C)nc1Sc1ccc(Cl)cc1,7.8,9.2,-1.3,0.8,2.4
COC(=O)[C@]12C[C@H](CC(=O)N3CCCC3)C(=O)N(Cc3ccc(Cl)cc3Cl)C1=C[C@H](C1CCCC1)O[C@@H]2C,/,/,3.5,/,/
BrC(=C\c1ccccc1)/C=N/Nc1nc2ccccc2[nH]1,36.8*,10.1,-16.6,-0.5,-1.9
CN(C)c1ccc(Cn2c(=O)n(Cc3ccc(C(=O)NCC4COC4)cc3)c(=O)c3ccccc32)cc1,/,/,9.3,/,/
O=C(NCCCN1CCCC1)c1ccc2c(c1)N(Cc1ccccc1F)C(=O)c1ccccc1S2=O (centres undefined),11.7,25.9,-3.3,0.5,3.8
O=C(COc1ccccc1)Nc1nnc(-c2ccc(Cl)s2)o1,2.8,7.0,2.7,19.4*,0.7
N#Cc1ccc(NC(=O)Nc2ccc(Oc3ccc(NC(=O)Nc4ccc(C#N)cc4)cc3)cc2)cc1,-63.5,15.9,-0.5,17.2*,6.9
COC(=O)[C@]12C[C@H](CC(=O)NCc3ccccc3)C(=O)N(Cc3ccc(Cl)cc3Cl)C1=C[C@H](COCc1ccccc1)O[C@@H]2C,/,/,6.2,/,/
COc1ccc(CNC(=O)Cc2c(C(=O)O)[nH]c3ccccc23)c(OC)c1,-0.2,-0.1,10.8,-1.9,1.3
Cc1ccc(N2C(=O)[C@@H]3[C@H](C2=O)C2c4ccccc4C=CN2[C@@H]3C(=O)c2ccco2)cc1 (some centres undefined),/,/,14.1,/,/
COC(=O)C[C@@H]1CC[C@@H]2[C@@H](COc3ccc(NC(C)=O)cc3C(=O)N2C)O1,/,/,-1.3,/,/
Fc1ccc(-[n+]2nc(Nc3ccccc3)sc2-c2cccc(Cl)c2Cl)cc1,-2.4,30.0,-7.6,17.2*,2.4
COC1=C(N)C(=O)c2nc(-c3nc(C(=O)O)c(C)c(-c4ccc(OC)c(OC)c4O)c3N)ccc2C1=O,/,84.2*,/,/,/
CCOC(=O)C1=C(Nc2ccc(Br)cc2)C(=O)N(CC)C1,/,/,2.1,/,/
CCOC(=O)C1=C(CSc2nc3c(cc2C#N)CCC3)OC(N)=C(C#N)C1c1ccccc1 (centres undefined),2.4,-3.9,2.6,1.4,4.9
CC1=NN(C(N)=S)C(=O)C1N=Nc1c(C)cc(C)cc1C (centres undefined),-36.0,1.4,9.4,16.9*,0.8
O=c1cc(-c2ccc(Cl)cc2)oc(=O)[nH]1,-2.0,5.3,-3.3,-0.6,0.6
SMILES,GSTO1 counter,Apaf1 inhib,TDP2 absorb,PP1 inh,PP5 inh
Nc1c(C(=O)Nc2ccc(F)cc2)sc2nc(-c3ccco3)ccc12,9.1,32.1,-10.3,16.5*,1.4
Oc1cc(-n2cccn2)c(O)cc1-n1cccn1,70.3*,/,11.5,-3.6,2.6
COc1ccc(/C=C2\C(=O)NC(=O)c3ccccc32)cc1OC,/,/,63.1*,/,/
COc1ccc(OC)c(NC(=O)c2cc3ccccc3o2)c1,-0.1,6.9,3.3,2.9,-4.2
CC(C(=O)NC1C=CS(=O)(=O)C1)N1C(=O)/C(=C\c2ccccc2)SC1=S (centres undefined),-4.3,6.9,7.5,1.5,1.3
Cc1ccc(-c2nn(-c3ccccc3)cc2C2CC(c3ccccc3)=NN2C(=O)CCC(=O)O)cc1 (centres undefined),-8.6,11.6,22.3,17.4*,4.9
O=c1oc2c(O)c(O)cc3c(=O)oc4c(O)c(O)cc1c4c23,70.4*,/,/,27.5*,-0.3
O=[N+]([O-])c1cccc(/C=N/Nc2nc(NCc3ccccc3)nc(N3CCOCC3)n2)c1O,2.7,11.2,-3.3,17.3*,-0.3
NC(=O)[C@@H]1CCCN1C(=O)[C@H](CCc1ccccc1)NC(=O)[C@H]1O[C@@H](n2cnc3c(N)ncnc32)[C@H](O)[C@@H]1O,/,/,3.1,/,/
O=[N+]([O-])c1cc(/C=N\Nc2nc(-c3ccccc3)cs2)ccc1O,63.0*,12.6,6.5,4.9,2.0
CC(=O)Oc1ccc(C(=O)OCC(=O)c2c(N)n(C)c(=O)n(C)c2=O)cc1OC(C)=O,35.3*,3.3,-4.3,-3.5,-0.3
O=C(COC(=O)c1cc(S(=O)(=O)N2CCc3ccccc3C2)ccc1Cl)NCc1ccco1,-6.5,42.6*,-2.9,4.0,2.9
CC1=NN(c2ccccc2)C(=O)C1N=Nc1ccc(C)cc1 (centres undefined),2.0,-9.2,/,2.4,4.5
C/C(CCN1CCc2nc(-c3ccccc3)c(-c3ccccc3)cc2C1)=N\OC[C@@H](C)[C@H](OCc1ccccc1)C(C)C,-2.6,46.7*,/,0.6,6.2
CN(C)c1ccc(-c2[nH][nH]c(=O)c2NC(=O)c2ccccn2)cc1,/,/,87.0*,/,/
Cc1cc(O)cc(C)c1Cl,7.5,-4.2,4.4,0.5,1.8
COCC(=O)Nc1nc(-c2ccc(C)cc2)c(C)s1,-7.8,4.6,-1.2,-3.4,1.8
COc1ccc(OC)c(Nc2nc(N)nc(-c3cc4ccccc4o3)n2)c1,-2.1,9.2,-9.7,15.7*,0.3
CN(C1=C(NC(=O)c2ccccc2)C(=O)c2ccccc2C1=O)C1CCS(=O)(=O)C1 (centres undefined),75.5*,88.2*,32.5*,2.3,3.2
c1ccc(-c2ncc(-c3ccn[nH]3)s2)cc1,10.4,5.9,1.9,15.9*,0.3
CN(C)c1ccc(-c2[nH][nH]c(=O)c2NC(=O)c2ccc3ccccc3n2)cc1,/,/,90.4*,/,/
C=CC(=O)Nc1ccc(CN2C(=O)N(c3c(Cl)c(OC)cc(OC)c3Cl)Cc3cnc(NCCCCN(CC)CC)nc32)cc1,/,62.9*,/,/,/
